Counter-ions that a name gives are not always drawn. Like-named read-outs stand apart in the source and are kept apart here.

The target of assay [1] is T1, cPAH (phenylalanine hydroxylase from Chromobacterium violaceum) (Chromobacterium violaceum, UniProt P30967).
T1 sequence (P30967 1-297): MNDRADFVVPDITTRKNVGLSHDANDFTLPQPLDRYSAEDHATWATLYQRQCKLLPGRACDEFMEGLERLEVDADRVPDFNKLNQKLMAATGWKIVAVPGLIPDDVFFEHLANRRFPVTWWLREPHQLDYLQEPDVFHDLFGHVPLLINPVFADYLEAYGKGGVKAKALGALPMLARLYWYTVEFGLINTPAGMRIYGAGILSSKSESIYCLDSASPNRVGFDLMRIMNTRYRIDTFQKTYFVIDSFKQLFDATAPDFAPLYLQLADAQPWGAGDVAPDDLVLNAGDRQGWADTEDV
As to the kind of experiment: ITC. Format: binding. The essentials: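 Untagged or GST-cleaved C. violaceum cPAH (WT or point mutants), dialysed overnight against 50 mM HEPES pH 7.4. Amino-acid ligand (1–10 mM) titrated into 50–100 µM protein over 18 × 2 µL injections. Buffer-only reference subtracted; one-site fit; duplicates. Anaerobic variant (argon, 25 °C): apo enzyme reconstituted with 0.5–1.0 mol ferrous ammonium sulfate per mol PAH, plus 200 µM pterin cofactor, equilibrated 15 min.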

In assay [2] the target is T2, cPAH (phenylalanine hydroxylase from Chromobacterium violaceum) (Chromobacterium violaceum, UniProt P30967, T254A). The assay can be described thus: biochemical.
Assay [3] concerns the target T3, cPAH (phenylalanine hydroxylase from Chromobacterium violaceum) (Chromobacterium violaceum, UniProt P30967, S203P). As to the kind of experiment: biochemical.
The target in assay [4] is T4, cPAH (phenylalanine hydroxylase from Chromobacterium violaceum) (Chromobacterium violaceum, UniProt P30967, Y155A). The assay can be described thus: biochemical.
Assay [5] concerns the target T5, cPAH (phenylalanine hydroxylase from Chromobacterium violaceum) (Chromobacterium violaceum, UniProt P30967, F258A). The assay can be described thus: biochemical.
For assay [6], the target named is T2, cPAH (phenylalanine hydroxylase from Chromobacterium violaceum). As to the kind of experiment: biochemical. This is another data set of the same source.
In assay [7] the target is T1, cPAH (phenylalanine hydroxylase from Chromobacterium violaceum). As to the kind of experiment: tyrosine formation at […] nm, initial rates. Format: biochemical. Conditions: 20 °C, 0.1 M Na-HEPES pH 7.4, O2 saturated, FeSO4, 350 µM DMPH4.
The target of assay [8] is T4, cPAH (phenylalanine hydroxylase from Chromobacterium violaceum). The assay can be described thus: biochemical. The source holds these as a separate data set.
Assay [9] concerns the target T5, cPAH (phenylalanine hydroxylase from Chromobacterium violaceum). The assay can be described thus: biochemical. The source holds these as a separate data set.
Assay [10] has as its target T1, cPAH (phenylalanine hydroxylase from Chromobacterium violaceum). As to the kind of experiment: ITC, one-site model. Format: binding.
The target of assay [11] is T3, cPAH (phenylalanine hydroxylase from Chromobacterium violaceum). The assay can be described thus: biochemical. This is another data set of the same source.

With `C[C@H](O)[C@H](O)[C@H]1CNc2nc(N)[nH]c(=O)c2N1` [BH4, (6R)-5,6,7,8-tetrahydrobiopterin dihydrochloride], the Kd in assay [1] amounted to 23.5 ± 1.6 µM; in assay [2], 43.6 ± 4.2 µM; in assay [3], 35.2 ± 3.3 µM; in [4], 16.2 ± 0.7 µM; in assay [5], 29.3 ± 1.6 µM.
Regarding `N[C@@H](Cc1ccccc1)C(=O)O` [phenylalanine], the Kd turned out to be 376 ± 10 µM in assay [6]; 559 ± 30 µM in assay [8]; 775 ± 44 µM in assay [9]; 24 ± 1.1 µM in assay [10]; 7 ± 0.3 µM in assay [11]. The Km in assay [7] turned out to be 244 ± 40.8 µM.

These data come from article PMC3972754 (European biophysics journal : EBJ, 2013).
